Results on nine compounds are retold here after ChEMBL document CHEMBL1212866, “Synthesis and anti-hepatitis C virus activity of novel ethyl 1H-indole-3-carboxylates in vitro” (Bioorg Med Chem, 2010).

As usually defined, the IC50 is the concentration at which inhibition is half-maximal. Low readings indicate greater potency, high ones weaker potency. In general, inhibition refers to the change of the read-out against control, counted positive when it falls. Low values mean a response near the control, high ones a response far below the control.

In data set [1] the test system is Hepatitis C virus. Nature of the data set: Antiviral activity against HCV 2a infected in human Huh7.5 cells assessed inhibition of viral replication after 3 days by luciferase assay. Format: functional, Hepacivirus hominis, genotype 2a, Huh-7. In short, it runs like this: (§1)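 Huh-7.5 cells transfected with an RNA transcript of a replicon carrying a firefly luciferase reporter, then plated in 96-well plates with compounds present. Luciferase activity measured after three days of incubation. IC50 calculated; single-point lines give % inhibition at 100 µM.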

Data set [2] in a line: Cytotoxicity against human Huh7.5 cells by celltiter-blue viability assay. Format: cell-based. As to conditions: Huh-7. The essentials: (§2)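 Huh-7.5 cells exposed to compounds, and viability estimated by CellTiter-Blue, a resazurin reagent that metabolically active cells reduce to fluorescent resorufin (excitation 579 nm, emission 584 nm). TC50 taken as the 50% cytotoxic concentration; the single-point line reflects testing at 50 µM.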
In general terms: Alamar Blue is a resazurin reagent that responds to reducing activity.

For data set [3], the system named is Hepatitis C virus. Briefly: Antiviral activity against HCV 2a infected in human Huh7.5 cells assessed inhibition of viral entry after 3 days. Format: functional, Hepacivirus hominis, genotype 2a, Huh-7. The essentials: (§3)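 Naive Huh-7.5 cells infected with viral particles carrying a subgenomic HCV RNA with a firefly luciferase reporter, then plated in 96-well format with compounds present. Luciferase activity read after three days of incubation. IC50 calculated; single-point lines give % inhibition at 100 µM.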

The nature of data set [4]: Selectivity index, IC50 for human Huh7.5 cells to TC50 for inhibition of HCV 2a entry into human Huh7.5 cells. Format: functional, Huh-7. The essentials:
(§4)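 Index computed as TC50 divided by IC50. TC50 comes from the CellTiter-Blue viability assay in Huh-7.5 cells. IC50 comes from the luciferase-reporter HCV infection (entry) or replicon (replication) assay in Huh-7.5 cells, read after three days.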

Data set [5] in a line: Selectivity index, IC50 for human Huh7.5 cells to TC50 for inhibition of HCV 2a replication in human Huh7.5 cells. Format: functional, Huh-7. The essentials:
as §4

For data set [6], the system named is Hepatitis C virus. Nature of the data set: Antiviral activity against HCV 2a infected in human Huh7.5 cells assessed inhibition of viral entry at 100uM after 3 days. Particulars: genotype 2a, Huh-7, 72 h. Format: functional, Hepacivirus hominis. The essentials: as §3
Data set [7] can be described thus: Cytotoxicity against human Huh7.5 cells at 50 uM by celltiter-blue viability assay. Format: cell-based. Particulars: huh-7, 50 µM. In short, it runs like this:
as §2

For data set [8], the system named is Hepatitis C virus. Nature of the data set: Antiviral activity against HCV 2a infected in human Huh7.5 cells assessed inhibition of viral replication at 100 uM after 3 days by luciferase assay. Format: functional, Hepacivirus hominis. Particulars: genotype 2a, Huh-7, 72 h. In short, it runs like this:
as §1

With `CCOC(=O)c1c(CS(=O)(=O)c2ccccc2)n(C)c2ccc(CN(C)C)cc12`, the TC50 with Hepatitis C virus [1] and in the data set on Hepatitis C virus [3] was above 50 µM each time. The compound also yielded an IC50 in data set [2] of 10 µM. Also, the entries for the “Selectivity Index” value in data set [4] and in data set [5] were above 2.6 and above 5, respectively.
`CCOC(=O)c1c(CS(=O)(=O)c2ccccc2)n(C)c2ccc(CN3CCCC3)cc12`: the TC50 with Hepatitis C virus [1] and with Hepatitis C virus [3] was above 50 µM throughout. Moreover, in data set [2], the IC50 turned out to be 3 µM. The inhibition at 100 µM in the data set with Hepatitis C virus [6] came out at 95%; in the data set on Hepatitis C virus [8], 80%. Moreover, the figures for the “Selectivity Index” value in data set [4] and in data set [5] were above 10 and above 16.7, respectively. Besides, the Activity result in data set [7] was “Non-toxic”.
Regarding `CCOC(=O)c1c(CS(=O)(=O)c2ccccc2)n(C)c2ccc(CN3CCN(C)CC3)cc12`, the TC50 with Hepatitis C virus [1] and in the data set on Hepatitis C virus [3] was above 50 µM each time. The compound also had an IC50 in data set [2] of 4 µM. Further, the “Selectivity Index” value in data set [4] was above 6.3; in data set [5], above 12.5.
In the case of `CCOC(=O)c1c(CS(=O)(=O)c2ccccc2)n(C)c2ccc(CN3CCOCC3)cc12`, the TC50 in the data set on Hepatitis C virus [1] and in the data set with Hepatitis C virus [3] was above 50 µM in each case. In data set [2], this compound registered an IC50 of 4 µM. Moreover, the “Selectivity Index” value in data set [4] was above 3.6; in data set [5], above 12.5.
Take `CCOC(=O)c1c(CS(=O)(=O)c2ccccc2)n(C)c2ccc(CN3CCCNCC3)cc12`: the TC50 in the data set with Hepatitis C virus [1] and with Hepatitis C virus [3] was above 50 µM throughout. Moreover, in data set [2], half-maximal inhibition (IC50) was put at 12 µM. The “Selectivity Index” value in data set [4] is listed as above 2.4; in data set [5] it was above 4.2.
In the case of `CCOC(=O)c1c(CS(=O)(=O)c2ccccc2)n(C)c2ccc(Cn3ccnc3)cc12`, the TC50 with Hepatitis C virus [1] amounted to 18 µM; in the data set on Hepatitis C virus [3], 23 µM. Moreover, the IC50 in data set [2] is 15 µM. In addition, the entries for the “Selectivity Index” value in data set [4] and in data set [5] were 4.6 and 1.2, respectively.
The corresponding values for `CCOC(=O)c1c(C)n(C)c2ccc(CN(C)C)cc12` are above 50 µM, above 50 µM, 3 µM, above 6.3 and above 16.7.
The corresponding values for `CCOC(=O)c1c(C)n(C)c2ccc(CN3CCCC3)cc12` are above 50 µM, above 50 µM, 5 µM, above 3.8 and above 10.
The corresponding values for `CCOC(=O)c1c(CSc2ccccc2)n(C)c2cc(Br)c(O)c(CN(C)C)c12` [UMIFENOVIR] are 15 µM, 12 µM, 1 µM, 6 and 15.
